A selection: hits, their analogues and other compounds. The true share with any hit is near 2.4%.
rRNA inh HTS: reduced GFP signal of wild-type E. coli, primary screen, bacterial rRNA inhibitor project, GFP/RFP fluorescence, OD600, single point; E. coli WT GFP vs humanized-ribosome RFP mutants, 24 h; active compounds read low; DMSO median 0, no signal -100; 1.6% of 350,000 active; GFP signal change (wild-type ribosome), % (no concentration beside the values);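 active means significant combined selectivity score with lowered wild-type GFP, culture density cut under 30%, mutant RFP and density less affected; inactive means any of these conditions unmet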
LGR2 antag: inhibitors of bursicon-induced LGR2 CRE-luciferase signal, primary screen, cell-based, HEK293, CRE-luciferase reporter, bursicon stimulation; bursicon-stimulated, 4 h; inhibition, % at 9.99 µM; 0.35% of 380,000 active; AID 720647, 2013;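 active means drop in luminescence signal, shown as inhibition above about 50% in the replicate tests, limit read from the data, passing the limit was not always enough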;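 further: agonist challenge used bursicon conditioned medium at about half maximal strength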
EWS-Fli block: EWS/Fli-driven NR0B1 reporter inhibitors, primary screen, A673 cells, NR0B1 luciferase, luminescence, MLPCN library; viability-normalised; inhibition, % at 12.6 µM; 0.67% of 350,000 active;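 active means mean inhibition of at least 50% after viability correction, with every replicate also passing that limit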;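 further: firefly luciferase signal divided by Alamar Blue viability fluorescence both relative to DMSO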
E-sel inducer: E-selectin induction in HUVECs, primary screen, imaging, HUVEC, immunofluorescence imaging, single point. AID 686992, 2013. normalized: neutral wells 0, TNF-alpha wells 100. 0.37% of 260,000 active. activation, % at 7.58 µM;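 active means mean E-selectin-positive cell signal at least 10% of the positive control, reached in at least 60% of replicates, without over 20% cell loss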
Target sequence (P16581 whole entry, looked up): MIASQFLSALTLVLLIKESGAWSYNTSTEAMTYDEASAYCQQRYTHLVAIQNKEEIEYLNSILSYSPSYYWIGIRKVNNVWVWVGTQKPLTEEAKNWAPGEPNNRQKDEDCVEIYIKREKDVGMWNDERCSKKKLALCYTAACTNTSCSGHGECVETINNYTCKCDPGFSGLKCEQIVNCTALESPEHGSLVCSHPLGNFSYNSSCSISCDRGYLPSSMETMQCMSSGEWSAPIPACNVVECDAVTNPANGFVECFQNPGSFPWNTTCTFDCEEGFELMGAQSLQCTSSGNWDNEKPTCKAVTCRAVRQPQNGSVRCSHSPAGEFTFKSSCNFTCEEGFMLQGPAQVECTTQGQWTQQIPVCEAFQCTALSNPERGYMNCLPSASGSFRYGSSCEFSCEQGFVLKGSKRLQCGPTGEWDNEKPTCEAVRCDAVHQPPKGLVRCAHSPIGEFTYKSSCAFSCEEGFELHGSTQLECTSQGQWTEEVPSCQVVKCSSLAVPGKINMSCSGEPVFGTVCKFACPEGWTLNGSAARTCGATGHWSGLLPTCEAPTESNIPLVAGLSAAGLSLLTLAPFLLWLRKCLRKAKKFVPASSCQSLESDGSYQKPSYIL
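System: HUVEC / Compound: single concentration / Signal: immunofluorescence imaging / Read-out: percent E-selectin-positive cells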
Of the large screens only hits and unclear results are named; the others gave an inactive call.

C=C1SC(Nc2c(C)cc(C)cc2C)=NC12CCCCC2	rRNA inh HTS -50
N#CC(C#N)=NNc1ccc2cn[nH]c2c1	LGR2 antag 82
COCC(=O)N1CC2(C1)CN(Cc1ccccc1Cl)[C@@H](CO)c1c2c2ccc(OC)cc2n1C	none
COc1ccc2c3c(n(C)c2c1)[C@H](CO)N(Cc1ccccc1F)CC31CCN(C(C)=O)CC1	none
CC(C)Oc1cc(O)c2c(=O)c(-c3ccc(O)cc3)coc2c1	E-sel inducer 114
Cc1ccc(S(=O)(=O)N(C)C[C@H]2Oc3c(NS(C)(=O)=O)cccc3C(=O)N([C@H](C)CO)C[C@H]2C)cc1	none
Cc1ccc(-c2nnc(N3CCCCC3)c3ccccc23)cc1S(=O)(=O)N(C)C	none (no result: E-sel inducer)
N#CCC(=O)N/N=C/c1cn(Cc2ccccc2C#N)c2ccccc12	none
N#CCC(=O)N/N=C/c1cn(Cc2cccc3ccccc23)c2ccccc12	EWS-Fli block 52.6
CCc1ccc(NS(=O)(=O)c2ccc3[nH]cc(C(=O)N(C)Cc4ccco4)c(=O)c3c2)cc1	rRNA inh HTS -25 (no result: E-sel inducer)
O=C(C[C@@H]1CC[C@H]2[C@@H](COC[C@H](O)CN2C(=O)Nc2ccc(Cl)cc2)O1)NC1Cc2ccccc2C1	none (no result: EWS-Fli block)
COC(=O)C[C@@H]1CC[C@H]2[C@H](COc3ccc(NC(=O)c4cccc(F)c4)cc3C(=O)N2C)O1	none
C[C@H](CO)N1C[C@H](C)[C@H](CN(C)C(=O)Nc2cccc3ccccc23)Oc2ccc(NC(=O)Cc3cn(C)c4ccccc34)cc2CC1=O	none
O=C(NCCc1ccc(F)cc1)c1cccc(NC(=O)c2ccccc2)c1	rRNA inh HTS -22 (no result: E-sel inducer)
CN(C)c1ccc(/C=C(\C#N)c2ccccn2)cc1	LGR2 antag 93 (no result: rRNA inh HTS, EWS-Fli block, E-sel inducer)
C[C@H](CO)N1C[C@H](C)[C@@H](CN(C)CC2CCCCC2)OCCCC[C@H](C)Oc2ccc(NC(=O)Nc3ccc(C(F)(F)F)cc3)cc2C1=O	EWS-Fli block 60
Cc1cc(C)n2c(Nc3ccc4c(c3)OCCO4)c(-c3ccc(C)o3)nc2n1	none
Cc1cc(Cl)ccc1NNC(=O)CCc1ccccc1	rRNA inh HTS -29
COC(=O)c1cn(C[C@H](Cc2ccccc2)NC(=O)Nc2ccccc2)nn1	none (no result: rRNA inh HTS, LGR2 antag, E-sel inducer)
O=C(C[C@H]1CC[C@@H](NS(=O)(=O)c2ccccc2)[C@@H](CO)O1)N1CCN(c2ccccc2)CC1	none
Cc1cc(C(=O)N2CCCC(C(=O)c3ccc(Cl)cc3C)C2)no1 (stereo unspecified)	none (no result: EWS-Fli block)
O=C(N/N=C/c1ccncc1)c1ccccc1	none (no result: rRNA inh HTS, EWS-Fli block, E-sel inducer)
COc1ccc(CNC(=O)c2c(C)oc3c2C(=O)c2ccccc2C3=O)cc1	LGR2 antag 76.7
O=S(=O)(Nc1cccc2[nH]ncc12)c1cccs1	E-sel inducer 33
COc1cccc(CNC(=O)C[C@@H]2C=C[C@@H](NS(=O)(=O)c3ccccc3OC)[C@@H](CO)O2)c1	none
CN(C)c1ccc(NC(=S)c2ccccn2)cc1	LGR2 antag 99, EWS-Fli block 86
CCC(C(=O)Nc1nc(C)c(C(=O)OC)s1)c1ccccc1 (stereo unspecified)	none
COc1ccc2c3c(n(C)c2c1)[C@H](CO)N(CC1CC1)CC31CCN(C(=O)c2cccnc2)CC1	none
CCc1ccc(C(=O)Nc2nc3ccccc3[nH]2)cc1	LGR2 antag 92, EWS-Fli block 75 (no result: E-sel inducer)
O=c1oc2ccccc2cc1-c1nc2c(s1)CCCC2	EWS-Fli block 59.6 (no result: E-sel inducer)
O/N=C/c1ccnc(SCc2ccccc2)n1	rRNA inh HTS -16 (no result: E-sel inducer)
O=C1C=C(Nc2ccc(O)cc2)CC(c2ccco2)C1 (stereo unspecified)	none (no result: rRNA inh HTS, LGR2 antag, EWS-Fli block)
O=C1C(=O)c2cccnc2-c2ncccc21	LGR2 antag 100.2
CN(/N=C/c1cc(Cl)cc(Cl)c1O)C(=S)NC(C)(C)C	E-sel inducer 71
COC(=O)c1cc(S(=O)(=O)NCC2CCN(Cc3ccc(F)cc3)CC2)c[nH]1	none (no result: EWS-Fli block, E-sel inducer)
OC(c1ccccc1)(c1nc(-c2cccc(C(F)(F)F)c2)cs1)C(F)(F)F (stereo unspecified)	none
C[C@@H]1CN([C@H](C)CO)C(=O)c2cc(C3=CCCC3)cnc2O[C@H]1CN(C)C(=O)C1CC1	none
CN(C)c1ccc(C(=S)Nc2ccccc2)cc1	none (no result: LGR2 antag, E-sel inducer)
CNC[C@@H]1Oc2c(NC(=O)C3CC3)cccc2C(=O)N([C@@H](C)CO)C[C@@H]1C	none
CCC(C)NC(=O)N1c2ccccc2Sc2ccccc21 (stereo unspecified)	rRNA inh HTS -31
CCC(=O)N1[C@H](CO)[C@H]2c3ccccc3N(C(=O)Nc3cccc(Cl)c3)C[C@H]21	none
COc1ccc(CNC(=O)C[C@H]2CC[C@@H](NC(=O)c3cccc(F)c3)[C@@H](CO)O2)cc1	none
COc1ccc2c3c([nH]c2c1)[C@@H](CO)N(C(C)=O)CC31CN(C(=O)c2cccc(F)c2)C1	none (no result: LGR2 antag, EWS-Fli block, E-sel inducer)
CC(=O)Nc1cccc(-c2ccnc3c2CC(C)(C(=O)NCc2cccs2)O3)c1 (stereo unspecified)	EWS-Fli block 60
CN1CCN(C(=O)C[C@@H]2C[C@H]3c4cc(NC(=O)Nc5ccc(F)cc5)ccc4O[C@H]3[C@H](CO)O2)CC1	none
Cc1ccc2[nH]c3c(Cl)ncnc3c2c1	rRNA inh HTS -29
Cc1ccc2oc(-c3cccc(N)c3)nc2c1	rRNA inh HTS -23
Cc1cc(Cl)ccc1Nc1ncccc1C(N)=O	none
Cc1ccccc1C(=O)N(C)c1ccccc1C(=O)NCc1ccccc1	none (no result: E-sel inducer)
CC(C)NC(=O)NCC[C@@H]1CC[C@H](NS(=O)(=O)c2ccccc2)[C@H](CO)O1	none (no result: LGR2 antag, EWS-Fli block, E-sel inducer)
O=C(Nc1ccccc1)N1C[C@@H]2[C@H](c3ccccc31)[C@@H](CO)N2C(=O)Cc1ccccn1	rRNA inh HTS -37

Screening results: PubChem BioAssay, Broad Institute
